Screening data deposited in PubChem by Sanford-Burnham Center for Chemical Genomics.
This is a sample that favours compounds with a hit; in the whole collection about 1.9% have one here.
LMPTP inh = LMPTP phosphatase inhibitors, primary screen, biochemical, fluorescence intensity, uHTS | recombinant LMPTP-A, OMFP fluorogenic substrate | 360,000 compounds, 0.22% hits | inhibition, % at 20 µM;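 active = compounds that cut the enzyme signal by at least half of the control window in the single-dose screen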;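 note: plate controls were DMSO wells with enzyme plus substrate for no effect and substrate without enzyme for full effect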
Target sequence (P24666 whole entry, looked up): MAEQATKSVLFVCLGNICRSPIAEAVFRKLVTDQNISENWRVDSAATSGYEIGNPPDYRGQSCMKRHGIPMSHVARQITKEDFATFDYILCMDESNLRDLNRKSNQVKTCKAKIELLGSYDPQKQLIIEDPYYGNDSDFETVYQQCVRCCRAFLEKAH
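Assay system: LMPTP-A, protein tyrosine phosphatase of low molecular weight / Medium: pH 6.0 Bis-Tris buffer with DTT and Triton X-100 / Schedule: 50 min enzyme reaction at room temperature, protected from light / Measured by: endpoint fluorescence intensity from OMFP dephosphorylation / Read-out basis: % inhibition relative to no-enzyme and uninhibited control wells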
UBC9 SUMO inh = inhibitors of in vitro SUMOylation cascade, primary screen, biochemical, HTRF, uHTS; HTRF SUMOylation assay, SAE1/SAE2 + UBC9; inhibition, % at 35 µM; 290,000 compounds, 0.36% hits; in the data active = inhibition above about 50%, passing the limit was not always enough; inconclusive = no clear call, values can overlap the other calls
Target sequence (P63279 whole entry, looked up): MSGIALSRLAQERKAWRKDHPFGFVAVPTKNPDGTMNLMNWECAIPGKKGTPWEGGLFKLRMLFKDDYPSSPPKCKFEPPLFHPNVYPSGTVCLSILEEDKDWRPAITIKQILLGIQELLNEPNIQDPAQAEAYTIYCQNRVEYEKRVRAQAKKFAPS
DNMT1 inh = human DNMT1 methyltransferase inhibitors, primary screen, biochemical, molecular beacon, fluorescence, HinP1I cleavage, uHTS; inhibition (reported as % activation of signal), % at 10 µM; DNA (cytosine-5)-methyltransferase 1 (Homo sapiens), P26358; 360,000 compounds, 0.83% hits; AID 588458, 2011; in the data active = inhibition above about 50%
STEP block = STEP phosphatase inhibitors, primary screen, biochemical, fluorescence intensity, uHTS; Tyrosine-protein phosphatase non-receptor type 5 (Homo sapiens), P54829; inhibition, % at 20 µM; 360,000 compounds, 0.25% hits; AID 588621, 2011; recombinant STEP, OMFP fluorogenic substrate;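 active = inhibition at 20 µM, scaled per plate between control wells, above about 37%, limit read from the data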;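 note: 0% = DMSO with enzyme and substrate and 100% = substrate only without enzyme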
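Material: STEP (striatal-enriched tyrosine phosphatase) enzyme, cell-free | Medium: 50 mM Bis-Tris pH 6.0 with 2.5 mM DTT and 0.005% Tween 20 | Read-out: Percent inhibition scaled to no-enzyme and uninhibited-enzyme controls, plate-pattern corrected | Signal: Fluorescence read at 480 nm ex / 540 nm em | Times: 20 min reaction, room temperature, in the dark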
Scp1 inh = Scp-1 phosphatase inhibitors, primary screen, biochemical, colorimetric, uHTS; Carboxy-terminal domain RNA polymerase II polypeptide A small phosphatase 1 (Homo …; Recombinant Scp1, phosphopeptide, malachite green phosphate absorbance; 340,000 compounds, 0.88% hits; AID 493091, 2011; inhibition, % at 20 µM;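 active = inhibition above about 50% at 20 µM, limit read from the data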;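 note: plate controls were DMSO wells with enzyme for no effect and wells lacking enzyme for full effect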
Target sequence (Q9GZU7 76-261 limits assumed): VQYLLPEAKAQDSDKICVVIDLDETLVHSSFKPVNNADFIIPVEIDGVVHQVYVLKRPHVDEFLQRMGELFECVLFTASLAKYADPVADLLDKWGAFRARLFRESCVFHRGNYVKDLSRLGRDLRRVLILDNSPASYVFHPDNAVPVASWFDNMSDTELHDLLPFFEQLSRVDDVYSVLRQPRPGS
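Test system: SCP-1 catalytic domain; Buffer or medium: Acidic Tris acetate buffer with magnesium and detergent; Also added: Phosphorylated 17-residue peptide substrate; Compound: single 20 µM dose, 1% DMSO; Schedule: enzyme reaction 45 min at room temperature, colour 5 min, stabilisation 30 min; Signal: Phosphate-binding colour reagent, absorbance read at 630 nm.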
SUMO1 PPI mod = modulators of SUMO1 protein-protein interactions, primary screen, biochemical, uHTS | Small ubiquitin-related modifier 1 (Homo sapiens), P63165 | 360,000 compounds, 0.33% hits | SUMO1 binding to a labelled peptide, TR-FRET, 1 h | inhibition, % at 20 µM | AID 602429, 2012; in the data active = inhibition above about 37%
Target sequence (P63165 whole entry, looked up): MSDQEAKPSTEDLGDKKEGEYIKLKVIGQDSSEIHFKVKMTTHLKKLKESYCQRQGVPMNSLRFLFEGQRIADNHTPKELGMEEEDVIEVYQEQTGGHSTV
Starred values were filed as active, the others as inactive; i = inactive; ? = inconclusive; . = no result given; + = active, no number.

SMILES	LMPTP inh	UBC9 SUMO inh	DNMT1 inh	STEP block	Scp1 inh	SUMO1 PPI mod
CCOC(=O)Cn1nc(-c2ccc(Cl)cc2)cc1N	0.1	19.2	-6.7	1.5	-6.8	0.1
Cc1c(Br)c([N+](=O)[O-])nn1CC(=O)NCCc1c[nH]c2ccccc12	1.4	-5.8	-0.5	-0.7	-8.9	-15.3
COC(=O)c1ccccc1-c1c2ccc(=N)cc-2oc2cc(N)ccc12	i	.	+	i	4.8	i
CCCCN1C(=O)/C(=C/C=C2\Oc3ccccc3N2CC)SC1=S	8.4	10.0	19.9	-41.8	-3.9	-27.6
O=C(Cc1ccc(Cl)cc1)NNC(=O)C(=O)NC1CCCCC1	1.4	.	3.4	0.0	-9.5	-3.1
CCN(CC(=O)Nc1ccc(NC(C)=O)cc1)C(=O)Cc1ccc(S(=O)(=O)N2CCOCC2)s1	-0.6	.	0.7	1.8	-4.9	-3.4
COc1cc(Cn2c3ccc(NC(=O)NCc4ccc(F)cc4)cc3c(=O)n2C)ccc1F	0.9	.	-4.3	-3.8	.	5.4
O=C(O)c1cc(Cl)c2c(c1)[C@@H]1C=CC[C@@H]1[C@H](c1ccc(S(=O)(=O)N3CCOCC3)cc1)N2	0.4	24.2	12.9	1.1	11.6	41.8*
COCCN(C(=O)COC(=O)c1cc2c(s1)CCC2)c1c(N)n(Cc2ccccc2)c(=O)[nH]c1=O	72.1*	.	100.6*	95.9*	88.2*	112.0*
O=c1c(O)cccc2cc(O)c(O)c(O)c12	89.7*	?	95.0*	98.5*	73.1*	104.0*
O=[N+]([O-])c1ccc(O)c(/C=N/Nc2ncnc3c2cnn3-c2ccccc2)c1	50.1*	-31.5	-21.5	10.4	11.5	19.4
CC(C)Nc1nc(NCCN2CCCC2)c2sc(-c3ccccc3)cc2n1	51.9*	.	-10.9	7.5	.	-57.3
O=C(Nc1ccc(C(F)(F)F)cc1)c1ccc(NC(=O)C2CCCO2)cc1 (stereo not drawn)	39.7	23.1	9.0	51.6*	32.6	17.9
C=C(C)CNC(=S)N1CCN(C(c2ccccc2)c2ccccc2)CC1	0.5	-22.0	2.1	-0.4	-10.4	44.0*
CC1=C(C#N)c2nc(N)c(C#N)c(C)c2/C1=C\c1ccc(OCC(=O)O)c(Cl)c1	31.5	18.8	-0.6	1.0	2.5	37.4*
CC1(C)CC(=O)C=C(c2n[nH]nc2-c2ccc(F)c(F)c2)C1	-2.0	.	5.0	0.0	.	-4.4
COCCCn1c(SCC(=O)N2CCOCC2)nc2cc(Cl)ccc2c1=O	-0.4	.	3.0	1.5	-4.9	-2.5
Cc1ccc(N2C(=O)/C(=C/c3ccco3)SC2=S)cc1	1.4	14.0	-2.2	-2.1	-8.9	-2.0
O=C1CN(C(=O)NCC(=O)N[C@@H](C(=O)O)c2ccccc2)c2ccccc2N1	-3.7	7.5	1.7	2.0	-2.3	-2.5
CCNc1ccc(C(=O)OCC(=O)N(Cc2ccccc2)C(C)(C)C)cc1[N+](=O)[O-]	5.9	0.7	-6.3	1.0	-17.0	-20.2
O=c1c2ccccc2sn1-c1cc(S(=O)(=O)N2CCOCC2)ccc1N1CCOCC1	-1.3	16.9	-2.2	8.5	94.1*	4.7
O=C(NC(=S)NCCC1=CCCCC1)c1ccccc1Br	3.5	-6.4	-9.8	-3.2	66.6*	4.0
COc1ccc(NC(C)C(=O)Nc2cccc(S(=O)(=O)N3CCOCC3)c2)cc1OC (stereo not drawn)	3.8	.	3.9	-2.2	0.7	1.2
Cc1ccc(-n2nc3c(N4CCC(C(=O)NCc5ccc(C)o5)CC4)nnc(C)c3c2C)cc1	65.1*	.	-7.5	0.5	3.4	32.9
O=C1C(C2=C(O)c3ccccc3C2=O)=Nc2ccccc21	0.7	4.0	41.1	27.1	51.7*	-5.6
SMILES	LMPTP inh	UBC9 SUMO inh	DNMT1 inh	STEP block	Scp1 inh	SUMO1 PPI mod
COc1ccccc1-c1nnc(SCC(=O)N2CCC(C)CC2)o1	-0.6	3.0	-0.6	-1.2	-13.9	-0.5
O=C(N/N=C/c1ccccc1)c1c(O)c2ccccc2[nH]c1=O	-1.2	12.7	1.3	-0.1	-10.3	-1.8
O=C(N=Nc1c(O)[nH]c2ccccc12)c1cc(-c2cccs2)[nH]n1	38.9	36.6	10.8	13.0	7.2	59.9*
COC(=O)c1c(C)[nH]c(C(=O)COC(=O)CCc2ccc(OC)c(OC)c2)c1C	-0.4	.	1.4	0.2	.	-2.7
CN(C)c1ccc(NC(=S)c2ccc3ccccc3n2)cc1	7.2	4.9	-4.8	67.6*	-4.3	-19.2
CC(C)CN(C(=O)COC(=O)c1ccc([N+](=O)[O-])s1)c1c(N)n(Cc2ccccc2)c(=O)[nH]c1=O	-0.6	.	56.4*	-0.3	-3.8	-18.8
Cn1c(N)c(C(=O)COC(=O)c2ccc3c(c2)C(=O)N(c2ccc(Cl)cc2)C3=O)c(=O)n(C)c1=O	3.2	5.0	36.5	1.2	-3.5	64.1*
CCc1ccc(-n2nnnc2SCC(=O)Nc2ccc(NC(C)=O)cc2)cc1	0.1	14.4	-2.1	-1.4	-2.0	-0.4
N#C/C(=C\c1ccc([N+](=O)[O-])o1)C(=O)Nc1ccc(F)cc1	5.8	11.9	32.5	0.8	56.5*	9.1
COc1cc(CNC(=O)c2ccc3oc(C(C)C)nc3c2)cc(OC)c1	1.0	-7.1	-7.0	-1.4	5.7	-0.8
Cc1ccc(NC(=O)c2cccc(C(F)(F)F)c2)cc1NC(=O)c1[nH]cnc1C(N)=O	-0.8	.	7.3	0.2	-5.2	-5.2
CCOC(=O)C1=C(C)N(c2ccc(C)c(C)c2)C(=O)/C1=C\c1ccco1	2.9	7.5	3.7	2.0	-15.2	-4.5
CCOC(=O)c1cnc(SSc2ncc(C(=O)OCC)c(N)n2)nc1N	78.3*	4.0	2.6	-2.8	3.8	-2.3
O=C(CSc1nnc(SCc2ccccc2)s1)N/N=C/c1c[nH]c2ccccc12	12.2	15.4	4.0	4.2	-2.3	75.2*
COc1ccccc1OCC(=O)Nc1ccc(N2CCCCC2)cc1	1.6	-2.5	-7.1	-0.7	-3.0	0.8
O=C(OCC(=O)N1CCN(C(=O)c2ccco2)CC1)c1cc(-c2ccco2)nc2ccccc12	59.8*	42.9	97.0*	79.1*	87.0*	26.1
CN1C(=O)/C(=C/c2ccc(-c3ccccc3[N+](=O)[O-])o2)SC1=Nc1ccc(Cl)c(C(=O)O)c1	2.5	34.7	-9.8	8.9	2.8	39.2*
